# High-throughput results deposited in PubChem BioAssay by several laboratories.
# Compounds with a hit are over-represented: about 1.9% of the library has one in this group of screens.
# UCH37 inh: inhibitors of human UCH37 deubiquitinase, primary screen, biochemical, Ub-AMC cleavage, fluorescence. purified proteasome/UCH37. inhibition, % (test concentration not listed). hit rate 0.33% among 330,000;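 active = mean inhibition over replicate wells above about 20%, limit read from the data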;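 note: 0% = compound-free wells with enzyme and 100% = wells lacking proteasome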
# Target sequence (Q9Y5K5 whole entry, looked up): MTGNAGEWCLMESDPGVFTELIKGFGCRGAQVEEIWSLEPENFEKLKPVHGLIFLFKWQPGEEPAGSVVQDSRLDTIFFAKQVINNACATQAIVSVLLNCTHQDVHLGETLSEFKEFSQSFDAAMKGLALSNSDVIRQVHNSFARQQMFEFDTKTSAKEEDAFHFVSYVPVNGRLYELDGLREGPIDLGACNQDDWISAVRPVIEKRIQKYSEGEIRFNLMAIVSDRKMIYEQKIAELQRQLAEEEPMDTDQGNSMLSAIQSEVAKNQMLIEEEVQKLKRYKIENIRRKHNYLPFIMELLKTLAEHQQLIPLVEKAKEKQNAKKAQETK
#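 Signal – fluorescence, ex 355 nm, em 460 nm · System – Proteasome-bound UCH37 · Input – 0.15 nM proteasome as dispensed · Timing – 30 min preincubation with enzyme, 25 min cleavage at room temperature · Read-out basis – percent inhibition of cleavage signal versus uninhibited and no-proteasome wells · Medium – Tris-HCl pH 7.4 with ATP-MgCl2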
# beta cell repl: inducers of MIN6 beta-cell proliferation, primary screen, ATP luminescence, uHTS; MIN6 cells proliferation, ATPlite luminescence, 48 h; cells starved in 0.2% serum; 100% = growth in 10% serum; proliferation, % at 10 µM; hit rate 0.29% among 330,000;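 active = compounds whose signal lies at least 3.5 SD above the mean of all wells on their plate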;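 note: 0% = DMSO-treated cells in low-serum medium and 100% = 10% serum control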
# Rce1 inhib: yeast Rce1p protease inhibitors, primary screen, biochemical, fluorescence, cell-free homogeneous; CAAX prenyl protease 2 (Saccharomyces cerevisiae (strain ATCC 204508 / S288c)), Q03530; yeast membranes, quenched prenylated peptide cleavage fluorescence; calls only; hit rate 0.27% among 290,000;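 active = fall in fluorescence gain of 50% or more versus controls, with final raw signal at or below 3038400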;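 note: plate controls were neutral control wells for no effect and wells lacking membranes for full effect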
# Target sequence (Q03530 whole entry, looked up): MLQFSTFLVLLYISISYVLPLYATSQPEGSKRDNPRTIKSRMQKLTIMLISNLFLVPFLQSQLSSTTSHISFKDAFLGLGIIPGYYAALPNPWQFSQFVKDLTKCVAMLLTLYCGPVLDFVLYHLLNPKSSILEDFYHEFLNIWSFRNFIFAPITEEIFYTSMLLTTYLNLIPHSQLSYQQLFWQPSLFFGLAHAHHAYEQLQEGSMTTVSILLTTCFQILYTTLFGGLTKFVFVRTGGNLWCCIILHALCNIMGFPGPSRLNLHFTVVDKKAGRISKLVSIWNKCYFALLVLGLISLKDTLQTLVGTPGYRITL
# PG9 Ab binder: binders of HIV-1 gp120 antibody PG9, primary screen, biochemical, TR-FRET; hit rate 0.43% among 360,000; AID 624416, 2012; TR-FRET gp120-PG9 antibody binding; inhibition, % at 6.7 µM; HIV-1 gp120 / PG9 antibody interaction; in the data active = inhibition above about 8.5%
# CR mimetic SO: reduction of superoxide in aged yeast, primary screen, HTS; S. cerevisiae aged cells, superoxide DHE fluorescence; stronger effect = lower value; superoxide response (% of plate mean), % at 10 µM; hit rate 0.18% among 330,000; AID 2690, 2010;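 active = superoxide response under a set limit, about three screen SD below normal, cut at about 65% in these data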;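 note: yeast aged for seven days with compound at 30 °C before DHE staining; 100% = average MFI of all compound-treated wells on the plate with controls excluded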
# NR1D1 modulator: modulators of Rev-erb alpha DNA binding, primary screen, biochemical, FITC-DNA, fluorescence polarization, uHTS; Nuclear receptor subfamily 1 group D member 1 (Homo sapiens), P20393; Rev-erbα–FITC-DNA binding, 90 min; activity, % at 10 µM; hit rate 0.79% among 370,000;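 active = activity above about 14%, limit read from the data; passing the limit was not always enough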;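 note: 0% = DMSO wells with 35 nM protein and 100% = DMSO wells with 750 nM protein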
# Rev-erbA confirm: modulators of Rev-erb alpha DNA binding, confirmation, biochemical, FITC-DNA, fluorescence polarization, single point; 90 min; shares compounds with NR1D1 modulator; activation, % at 25 µM; hit rate 61% among 3,000;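 active = activation at or above a set limit, or at least 3 SD above the negative control mean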;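 note: 0% = 35 nM protein with DMSO and 100% = 750 nM protein high control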
# RORg DNA counter: modulation of RORgamma DNA binding, dose response, counter-screen for Rev-erb alpha modulator project, biochemical, fluorescence polarization, FITC-DNA | hit rate 8% among 910 | IC50, µM | AID 1259320, 2017 | shares compounds with NR1D1 modulator | purified RORgamma protein-FITC-DNA binding;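 active = Compounds whose fitted half-maximal concentration for disrupting protein-DNA binding is below 10 micromolar; the record names Rev-erb in its text, so the target is in doubt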
# * marks the source's active call; other numbers are inactive results; i = inactive; x = no result given.
SMILES,UCH37 inh,beta cell repl,Rce1 inhib,PG9 Ab binder,CR mimetic SO,NR1D1 modulator,Rev-erbA confirm,RORg DNA counter
N#Cc1ccc(Cn2ccc3ccc(-c4ccc5ccn(C(=O)C6CCCCC6)c5c4)cc32)cc1,x,x,x,x,x,36.1*,18.3*,x
CCCc1cc(=O)oc2cc(OCC(=O)N3CCc4ccccc43)ccc12,-14.0,3.0,i,1.7,117.0,20.9*,8.5,x
CCCOc1ccc(C=NNC(=O)CN2CCCCC2)cc1OCC,1.9,x,x,x,x,x,x,x
Cc1ccc(S(=O)(=O)N2CCN(c3ncnc4scc(-c5ccc(F)cc5)c34)CC2)cc1,0.8,-2.8,i,-0.7,97.0,23.6*,6.0,x
CCCn1c(N)c(C(=O)CSc2nc3ncc(Cl)cc3[nH]2)c(=O)n(C)c1=O,-2.7,-3.4,x,2.9,107.2,65.7*,17.0*,x
CCOC(=O)c1c(-c2ccc(C)cc2)csc1NC1=NS(=O)(=O)c2ccccc21,-208.2,-0.1,i,-0.8,101.9,36.6*,20.2*,x
O=C(CSc1nc(-c2ccco2)cc(C(F)(F)F)n1)NC1CCCCCCC1,-1.8,0.3,i,0.5,97.6,25.1*,14.5,x
COc1cc(C=NNc2ccc(C(=O)O)cc2)cc(OC)c1OC,13.9,x,x,x,x,x,x,x
CCN(C(=O)c1ccco1)c1nnc(-c2ccc(OC)cc2)s1,-28.1,-3.1,i,3.0,110.1,24.8*,-3.7,x
CCOC(=O)NN=Cc1cn(CCCOc2ccc(C)cc2)c2ccccc12,2.8,x,x,x,x,x,x,x
COc1cccc(OCc2nc3ccccc3[nH]2)c1,7.5,-3.1,i,-1.4,98.6,-5.2,x,x
COc1ccc(C(=O)Nc2ccc3c(c2)C(=O)N(C)[C@H]2CC[C@H](CC(=O)NCC4CC4)O[C@@H]2CO3)cc1,x,x,x,x,x,29.8*,17.7*,x
Nc1nonc1C(=O)NN=Cc1cccc([N+](=O)[O-])c1,7.4,x,x,x,x,x,x,x
Cc1nccn1CC(=O)NN=Cc1c[nH]c2ccccc12,6.4,x,x,x,x,x,x,x
Cc1c(C(=O)NN=Cc2cccnc2)nnn1-c1nonc1N,1.2,x,x,x,x,x,x,x
CC(CC(=O)NCc1ccco1)=NNC(=O)CC#N,0.4,x,x,x,x,x,x,x
COc1ccc(N2C(=NC(=O)C3CCCCC3)SC3CS(=O)(=O)CC32)cc1OC (stereo not given),0.5,2.4,i,-3.0,79.3,8.7,x,x
Nc1nonc1C(=O)NN=Cc1cc2c(cc1Cl)OCO2,0.6,x,x,x,x,x,x,x
NS(=O)(=O)c1ccc(CCNc2nc3c(-c4cccc(F)c4)nnn3c3ccccc23)cc1,x,-2.5,i,-0.6,104.5,81.7*,82.7*,>40
Cc1nc(SCc2ccc(F)cc2)c2oc3ccccc3c2n1,5.5,1.8,i,-1.4,99.0,2.2,x,x
COC(=O)c1ccc2nc(Nc3nc4ccc(F)cc4s3)sc2c1,-204.6,x,i,1.9,121.8,47.5*,54.2*,x
CCCc1cc(=O)oc2cc(C)cc(OCC(=O)Nc3ccc(S(N)(=O)=O)cc3)c12,-8.9,-3.7,i,5.1,79.0,135.2*,150.8*,i
Cc1ccc(CN2CCN(N=Cc3cc(Br)ccc3F)CC2)cc1,-2.5,x,x,x,x,x,x,x
N#C/C(=C\c1ccc(-c2ccccc2C(=O)O)o1)c1nc2ccccc2[nH]1,10.8,-1.7,i,-23.6,98.9,12.9,x,x
O=C(OCC(=O)N1CCCc2ccccc21)c1cc(Cl)ccc1O,-7.5,-2.7,i,0.6,101.7,24.5*,-5.2,x
SMILES,UCH37 inh,beta cell repl,Rce1 inhib,PG9 Ab binder,CR mimetic SO,NR1D1 modulator,Rev-erbA confirm,RORg DNA counter
CSc1nc(-c2ccc(C)cc2)nc(N)c1C#N,-2.1,0.9,i,1.6,103.8,30.6*,8.3,x
CCOC(=O)/C(C#N)=C/Nc1cc(C(=O)OCC)cc2c(OC)c(OC)ccc12,x,-2.2,x,1.0,x,30.8*,-1.9,x
Cn1c(=O)c2c(ncn2CC(=O)NN=C/C=C/c2ccccc2[N+](=O)[O-])n(C)c1=O,7.1,x,x,x,x,x,x,x
CSc1nnc2c3ccccc3n(Cc3ccccc3)c2n1,0.4,1.2,i,1.0,96.5,21.7*,24.0*,x
COC(=O)c1ccc(Cn2ccc3ccc(-c4ccc5ccn(C(=O)c6ccccc6)c5c4)cc32)cc1,x,x,x,x,x,13.6,x,x
O=C(/C=C1\OCc2ccccc21)c1ccccc1,x,x,x,0.8,x,13.4*,-3.7,x
O=C(Nc1ccc2nn(-c3ccccc3)nc2c1)c1ccc(Br)o1,-29.1,-3.4,i,-11.1,98.4,36.6*,26.0*,x
CC1(C)CC(=O)C2=C(C1)Nc1ccccc1S2,x,-0.7,i,-18.6,77.8,6.1,x,x
Cc1cc(Br)cn2c(Cc3ccccc3)c(-c3ccc(Cl)cc3)nc12,x,x,x,1.0,x,25.4*,12.4*,x
O=C1c2ccc(-c3ccc(F)cc3OCc3ccccc3)cc2S(=O)(=O)c2cccc(C(=O)N3CCN(c4ncc(Br)cn4)CC3)c21,4.5,1.3,x,0.3,100.1,74.8*,65.8*,x
CCC(=O)Nc1nonc1-c1nc2ccccc2n1Cc1ccccc1,-4.5,1.1,i,0.8,89.7,0.7,x,x
Cn1c(N)c(C(=O)CSc2nc3ccccc3c(=O)n2Cc2ccccc2)c(=O)n(C)c1=O,0.2,1.7,i,0.1,116.1,13.3,x,x
COC(=O)c1cn(NC(=O)Cc2ccc(OC)c(OC)c2)c(=O)c2ccccc12,-0.2,0.5,i,0.6,103.6,12.3*,-0.2,x
N#Cc1ccc(CSc2nc3sc4c(c3c(=O)n2-c2ccc(Br)cc2)CCCC4)cc1,x,x,x,x,x,23.0*,8.7,x
CCc1n[nH]c(=S)n1N=Cc1cc(Br)c(O)c(OC)c1,9.6,x,x,x,x,x,x,x
CCOc1cc(/C=C2/C(=N)N3C=CSC3=NC2=O)ccc1OCCCOc1ccccc1C,-209.1,-4.6,i,-1.0,93.9,18.4*,4.7,x
